Activity calls are given as the source filed them. The calls are words filed in the database; no cut-off is given here.
Molecular target: T1, Peroxisome proliferator-activated receptor delta (Homo sapiens, UniProt Q03181)
T1 sequence (Q03181 whole entry): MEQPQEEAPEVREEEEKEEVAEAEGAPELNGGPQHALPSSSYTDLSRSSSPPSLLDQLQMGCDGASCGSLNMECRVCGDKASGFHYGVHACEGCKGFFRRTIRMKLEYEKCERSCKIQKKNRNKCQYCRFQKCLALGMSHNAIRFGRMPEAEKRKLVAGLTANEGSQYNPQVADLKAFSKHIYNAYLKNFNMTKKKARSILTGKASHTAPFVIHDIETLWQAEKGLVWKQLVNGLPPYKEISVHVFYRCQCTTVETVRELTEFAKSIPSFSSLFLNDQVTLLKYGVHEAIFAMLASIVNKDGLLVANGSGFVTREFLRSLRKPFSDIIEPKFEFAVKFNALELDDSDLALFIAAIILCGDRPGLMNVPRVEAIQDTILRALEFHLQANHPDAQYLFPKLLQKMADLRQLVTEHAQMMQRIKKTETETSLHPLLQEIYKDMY
Assay: Antagonist activity at human PPARdelta assessed as effect on TIPP-703-induced activity
Conditions: not given
In short: (§1)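 Antagonism was measured against stimulation by the hPPAR-pan agonist, with test compound co-applied and the result expressed as % inhibition.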

Row | SMILES | IC50
1 | CCCCOc1ccc(-c2cc(C(=O)O)ccc2C)cc1CNC(=O)c1ccc(C(F)(F)F)cc1 | Not Active
2 | CCCCOc1ccc(-c2ccc(C(=O)O)o2)cc1CNC(=O)c1ccc(C(F)(F)F)cc1 | Not Active
3 | CCCCOc1ccc(-c2ccc(C(=O)O)nc2)cc1CNC(=O)c1ccc(C(F)(F)F)cc1 | Not Active
4 | CCCCOc1ccc(-c2ccc(C)c(C(=O)O)c2)cc1CNC(=O)c1ccc(C(F)(F)F)cc1 | Not Active
5 | CCCCOc1ccc(-c2ccc(C(=O)O)cn2)cc1CNC(=O)c1ccc(C(F)(F)F)cc1 | Not Active

Same assay, conditions: read-out: IC50

Row | SMILES | IC50 [nM]
6 | CCCCOc1ccc(-c2ccc(C(=O)O)cc2F)cc1CNC(=O)c1ccc(C(F)(F)F)cc1 | 100
7 | CCCCOc1ccc(-c2ccc(C(=O)O)cc2C)cc1CNC(=O)c1ccc(C(F)(F)F)cc1 | 19
8 | CCCOc1ccc(-c2ccc(C(=O)O)cc2C)cc1CNC(=O)c1ccc(C(F)(F)F)cc1F | 29
9 | CCCCOc1ccc(-c2ccc(C(=O)O)cc2Cl)cc1CNC(=O)c1ccc(C(F)(F)F)cc1 | 13
10 | CCCCCOc1ccc(-c2ccc(C(=O)O)cc2C)cc1CNC(=O)c1ccc(C(F)(F)F)cc1F | 92
11 | CCOc1ccc(-c2ccc(C(=O)O)cc2C)cc1CNC(=O)c1ccc(C(F)(F)F)cc1F | 28
12 | O=C(Nc1ccncc1)c1cc([N+](=O)[O-])ccc1Cl | > 10000

Organism: Homo sapiens
Assay: Selectivity ratio of human PPARdelta to human PPARalpha
Conditions: not given

Row | SMILES | Selectivity ratio
13 | CCCCOc1ccc(-c2ccc(C(=O)O)cc2C)cc1CNC(=O)c1ccc(C(F)(F)F)cc1 | 1000

Molecular target: T2, Peroxisome proliferator-activated receptor delta (Homo sapiens) (UniProt Q03181)
T2 sequence (whole entry): T1 sequence (Q03181 whole entry)
Assay: Antagonist activity at human PPARdelta assessed as effect on TIPP-703-induced activity at 10 uM
Conditions: not given
In short: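 Antagonism measured as % inhibition of hPPARδ activity stimulated by a co-added hPPAR pan-agonist held at a fixed level of […].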

Row | SMILES | inhibition
14 | NC(=O)c1ncn([C@@H]2O[C@H](CO)[C@@H](O)[C@H]2O)n1 [RIBAVIRIN] | inactive

Test system: Hepatitis C virus
Assay: Antiviral activity against HCV infected in […] OR6 cells assessed as inhibition of viral RNA replication after 72 hrs by luciferase reporter gene assay
Format: functional
Conditions: Hepacivirus hominis
In short: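 OR6 cells carry genome-length HCV RNA with a Renilla luciferase reporter. Cells were plated at 2 × 10⁴ per well, at least in triplicate, and cultured 24 h. They were then exposed to compound for 72 h, lysed in Renilla lysis reagent, and luciferase activity was read. The top test concentration was set from prior WST-1 viability at about 80% relative activity.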

Row | SMILES | inhibition | Activity | ED50
15 | CCCCOc1ccc(-c2ccc(C(=O)O)cc2C)cc1CNC(=O)c1ccc(C(F)(F)F)cc1 | Dose-dependent effect |  | 
16 | COC(=O)c1sccc1S(=O)(=O)Nc1ccc(Nc2ccccc2)cc1OC |  | inactive | 
17 | CCCCOc1ccc(-c2cc(C(=O)O)ccc2C)cc1CNC(=O)c1ccc(C(F)(F)F)cc1 |  |  | inactive
18 | CCCCOc1ccc(-c2ccc(C(=O)O)o2)cc1CNC(=O)c1ccc(C(F)(F)F)cc1 |  |  | inactive
19 | CCCCOc1ccc(-c2ccc(C(=O)O)nc2)cc1CNC(=O)c1ccc(C(F)(F)F)cc1 |  |  | inactive
20 | CCCCOc1ccc(-c2ccc(C)c(C(=O)O)c2)cc1CNC(=O)c1ccc(C(F)(F)F)cc1 |  |  | inactive
21 | CCCCOc1ccc(-c2ccc(C(=O)O)cn2)cc1CNC(=O)c1ccc(C(F)(F)F)cc1 |  |  | inactive

Same assay, conditions: OR6, 72 h, read-out: ED50 (the source's name)

Row | SMILES | EC50 [nM]
22 | CCCCOc1ccc(-c2ccc(C(=O)O)cc2F)cc1CNC(=O)c1ccc(C(F)(F)F)cc1 | 3900
23 | NC(=O)c1ncn([C@@H]2O[C@H](CO)[C@@H](O)[C@H]2O)n1 [RIBAVIRIN] | 5600
24 | CCCCOc1ccc(-c2ccc(C(=O)O)cc2C)cc1CNC(=O)c1ccc(C(F)(F)F)cc1 | 220
25 | CCCOc1ccc(-c2ccc(C(=O)O)cc2C)cc1CNC(=O)c1ccc(C(F)(F)F)cc1F | 220
26 | CCCCOc1ccc(-c2ccc(C(=O)O)cc2Cl)cc1CNC(=O)c1ccc(C(F)(F)F)cc1 | 1800
27 | CCCCCOc1ccc(-c2ccc(C(=O)O)cc2C)cc1CNC(=O)c1ccc(C(F)(F)F)cc1F | 530
28 | CCOc1ccc(-c2ccc(C(=O)O)cc2C)cc1CNC(=O)c1ccc(C(F)(F)F)cc1F | 390
29 | O=C(Nc1ccncc1)c1cc([N+](=O)[O-])ccc1Cl | 4900

Test system: not listed separately
Assay: Selectivity index, ratio of CC50 for […] OR6 cells to ED50 for HCV
Conditions: not given
In short: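 SI was calculated as CC₅₀ (WST-1 viability of OR6 cells, 72 h) divided by EC₅₀ (HCV replicon Renilla luciferase inhibition, 72 h).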

Row | SMILES | Selectivity Index
30 | CCCCOc1ccc(-c2ccc(C(=O)O)cc2F)cc1CNC(=O)c1ccc(C(F)(F)F)cc1 | 2.1
31 | NC(=O)c1ncn([C@@H]2O[C@H](CO)[C@@H](O)[C@H]2O)n1 [RIBAVIRIN] | 18
32 | CCCCOc1ccc(-c2ccc(C(=O)O)cc2C)cc1CNC(=O)c1ccc(C(F)(F)F)cc1 | 11
33 | CCCOc1ccc(-c2ccc(C(=O)O)cc2C)cc1CNC(=O)c1ccc(C(F)(F)F)cc1F | 11
34 | CCCCOc1ccc(-c2ccc(C(=O)O)cc2Cl)cc1CNC(=O)c1ccc(C(F)(F)F)cc1 | 1.8
35 | CCCCCOc1ccc(-c2ccc(C(=O)O)cc2C)cc1CNC(=O)c1ccc(C(F)(F)F)cc1F | 5
36 | CCOc1ccc(-c2ccc(C(=O)O)cc2C)cc1CNC(=O)c1ccc(C(F)(F)F)cc1F | 10
37 | O=C(Nc1ccncc1)c1cc([N+](=O)[O-])ccc1Cl | 0.55

Test system: not listed separately
Assay: Cytotoxicity against […] OR6 cells after 72 hrs by WST1 assay
Format: cell-based
Conditions: not given
In short: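 OR6 cells were seeded at 1 × 10³ per well in triplicate and treated at three or four concentrations for 72 h. Viability was read by WST-1 proliferation assay, and CC₅₀ was determined.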

Row | SMILES | CC50 at 72 h [nM]
38 | CCCCOc1ccc(-c2ccc(C(=O)O)cc2F)cc1CNC(=O)c1ccc(C(F)(F)F)cc1 | 8100
39 | NC(=O)c1ncn([C@@H]2O[C@H](CO)[C@@H](O)[C@H]2O)n1 [RIBAVIRIN] | 100000
40 | CCCCOc1ccc(-c2ccc(C(=O)O)cc2C)cc1CNC(=O)c1ccc(C(F)(F)F)cc1 | 2500
41 | CCCOc1ccc(-c2ccc(C(=O)O)cc2C)cc1CNC(=O)c1ccc(C(F)(F)F)cc1F | 2200
42 | CCCCOc1ccc(-c2ccc(C(=O)O)cc2Cl)cc1CNC(=O)c1ccc(C(F)(F)F)cc1 | 3200
43 | CCCCCOc1ccc(-c2ccc(C(=O)O)cc2C)cc1CNC(=O)c1ccc(C(F)(F)F)cc1F | 2700
44 | CCOc1ccc(-c2ccc(C(=O)O)cc2C)cc1CNC(=O)c1ccc(C(F)(F)F)cc1F | 3900
45 | O=C(Nc1ccncc1)c1cc([N+](=O)[O-])ccc1Cl | 2700

Molecular target: T3, Peroxisome proliferator-activated receptor alpha (Homo sapiens) (UniProt Q07869)
T3 sequence (whole entry): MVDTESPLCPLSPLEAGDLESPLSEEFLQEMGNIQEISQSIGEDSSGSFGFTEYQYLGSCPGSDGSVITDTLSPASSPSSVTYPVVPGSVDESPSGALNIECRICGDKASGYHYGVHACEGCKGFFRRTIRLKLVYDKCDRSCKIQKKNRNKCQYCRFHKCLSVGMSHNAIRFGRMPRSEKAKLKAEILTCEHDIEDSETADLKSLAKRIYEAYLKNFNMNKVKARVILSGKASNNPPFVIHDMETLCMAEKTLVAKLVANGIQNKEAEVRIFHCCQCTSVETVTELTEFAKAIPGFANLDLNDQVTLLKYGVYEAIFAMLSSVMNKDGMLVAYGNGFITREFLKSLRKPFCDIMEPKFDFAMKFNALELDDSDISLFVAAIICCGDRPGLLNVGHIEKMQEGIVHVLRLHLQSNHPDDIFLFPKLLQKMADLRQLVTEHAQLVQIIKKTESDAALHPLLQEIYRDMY
Assay: Antagonist activity at human PPARalpha assessed as effect on TIPP-703-induced activity at 10 uM
Conditions: not given
In short: as §1

Row | SMILES | inhibition [%]
46 | CCCCOc1ccc(-c2ccc(C(=O)O)cc2F)cc1CNC(=O)c1ccc(C(F)(F)F)cc1 | 25.4
47 | CCCCOc1ccc(-c2ccc(C(=O)O)cc2C)cc1CNC(=O)c1ccc(C(F)(F)F)cc1 | 12.6
48 | CCCOc1ccc(-c2ccc(C(=O)O)cc2C)cc1CNC(=O)c1ccc(C(F)(F)F)cc1F | 49.5
49 | CCCCOc1ccc(-c2ccc(C(=O)O)cc2Cl)cc1CNC(=O)c1ccc(C(F)(F)F)cc1 | 30.7
50 | CCCCCOc1ccc(-c2ccc(C(=O)O)cc2C)cc1CNC(=O)c1ccc(C(F)(F)F)cc1F | 23.3
51 | CCOc1ccc(-c2ccc(C(=O)O)cc2C)cc1CNC(=O)c1ccc(C(F)(F)F)cc1F | 49.5
52 | O=C(Nc1ccncc1)c1cc([N+](=O)[O-])ccc1Cl | 31.8
